Test results as given in ChEMBL document CHEMBL4368905, “5,6,7,8-Tetrahydro-1,6-naphthyridine Derivatives as Potent HIV-1-Integrase-Allosteric-Site Inhibitors” (J Med Chem, 2019).

How the values were obtained:
[1] = Cytotoxicity against human MT2 cells assessed as reduction in cell viability after 4 days by XTT assay; format: cell-based
Method in brief: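 Cytotoxicity in MT-2 cells, test compound up to a maximal concentration of 40 μM.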

[2] = Displacement of [3H]-2-tert-butoxy-2-(2-methyl-4-p-tolylquinolin-3-yl)acetic acid from LEDGF/p75 binding site of HIV1 integrase preincubated with radioligand for 1 hr followed by compound addition and measured after 1 hr by microbeta counting assay; design: species or system Human immunodeficiency virus 1
Method in brief: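 Displacement of tritiated ligand from the LEDGF/p75 binding site on integrase. IC50 from a single replicate.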

[3] = test system: Human immunodeficiency virus 1; test: Antiviral activity against wild type HIV-1 NL4-3 infected in human MT2 cells after 5 days by dual luciferase reporter gene assay; format: functional, organism-based; conditions: Human immunodeficiency virus 1, NL4-3, MT2, 120 h
Method in brief: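 HIV-1 NL4-3 replication (viral outgrowth) in MT-2 cells. EC50 from multiple replicates.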

[4] = Volume of distribution at steady state in rat at 1 mg/kg, iv or 5 mg/kg, po by LC-MS/MS analysis; format: ADME, organism-based; conditions: in vivo, read-out: Vdss
Method in brief: (§1)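 Rats dosed 1 mg/kg IV and 5 mg/kg PO. Clearance, Vss and oral bioavailability derived from these profiles.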

[5] = Oral bioavailability in rat at 5 mg/kg by LC-MS/MS analysis; format: ADME, organism-based; conditions: in vivo; method in brief: as §1
[6] = Clearance in rat at 1 mg/kg, iv or 5 mg/kg, po by LC-MS/MS analysis; format: ADME, organism-based; conditions: in vivo; method in brief: as §1
[7] = Metabolic stability in rat liver microsomes assessed as parent compound remaining at 0.5 uM after 10 mins in presence of NADPH by LC-MS/MS analysis; format: ADME, Microsome; conditions: read-out: Stability
Method in brief: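 Rat liver microsomes, compound at 0.5 μM, incubated 10 minutes. Read-out is percent of parent remaining.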

[8] = test system: Human immunodeficiency virus 1; test: Antiviral activity against HIV-1 NL4-3 harboring integrase T124A/T125A double mutant infected in human MT2 cells after 5 days by dual luciferase reporter gene assay; format: functional, organism-based; conditions: Human immunodeficiency virus 1, NL4-3, MT2, 120 h
Method in brief: (§2)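 NL4-3 HIV-1 carrying integrase substitutions engineered into the pol gene. The assay measures inhibition of viral outgrowth in MT-2 cell culture, and the value is reported as EC50.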

[9] = test system: Human immunodeficiency virus 1; test: Antiviral activity against HIV-1 NL4-3 harboring integrase T125A mutant infected in human MT2 cells after 5 days by dual luciferase reporter gene assay; format: functional, organism-based; conditions: Human immunodeficiency virus 1, NL4-3, MT2, 120 h; method in brief: as §2
[10] = test system: Human immunodeficiency virus 1; test: Antiviral activity against HIV-1 NL4-3 harboring integrase T124N mutant infected in human MT2 cells after 5 days by dual luciferase reporter gene assay; format: functional, organism-based; conditions: Human immunodeficiency virus 1, NL4-3, MT2, 120 h; method in brief: as §2
[11] = test system: Human immunodeficiency virus 1; test: Antiviral activity against HIV-1 NL4-3 harboring integrase T124A mutant infected in human MT2 cells after 5 days by dual luciferase reporter gene assay; format: functional, organism-based; conditions: Human immunodeficiency virus 1, NL4-3, MT2, 120 h; method in brief: as §2
[12] = test system: Human immunodeficiency virus 1; test: Antiviral activity against HIV-1 NL4-3 harboring integrase T124A/T125N double mutant infected in human MT2 cells after 5 days by dual luciferase reporter gene assay; format: functional, organism-based; conditions: Human immunodeficiency virus 1, NL4-3, MT2, 120 h; method in brief: as §2

| Structure (SMILES) | CC50 at 96 h [1] | IC50 [2] | EC50 [3] | Vd [4] | clearance [6] | also measured |
| --- | --- | --- | --- | --- | --- | --- |
| Cc1nc2ccccc2c(-c2ccc3c4c(ccnc24)CCO3)c1[C@H](OC(C)(C)C)C(=O)O [BI-224436] | > 40000 nM | 71 nM | 52 nM |  |  |  |
| Cc1ccc(-c2c3c(nc(C)c2[C@H](OC(C)(C)C)C(=O)O)CCN(C/C=C/c2ccccc2)C3)cc1 | > 40000 nM | 160 nM | 120 nM |  |  |  |
| Cc1ccc(-c2c3c(nc(C)c2C(OC(C)(C)C)C(=O)O)CCN(S(C)(=O)=O)C3)cc1 (stereo not drawn) | > 40000 nM | 2200 nM | 2600 nM |  |  |  |
| Cc1ccc(-c2c(C(OC(C)(C)C)C(=O)O)c(C)nc3ccccc23)cc1 (stereo not drawn) | > 40000 nM |  | 150 nM |  |  |  |
| Cc1ccc(-c2c3c(nc(C)c2[C@H](OC(C)(C)C)C(=O)O)CCN(C(=O)NCc2ccccc2)C3)cc1 | > 40000 nM | 310 nM | 500 nM |  |  |  |
| Cc1cccc(CCCN2CCc3nc(C)c([C@H](OC(C)(C)C)C(=O)O)c(-c4cc(F)c5c(c4C)CCCO5)c3C2)c1 | > 40000 nM | 29 nM | 2 nM |  |  |  |
| Cc1ccc(-c2c3c(nc(C)c2[C@H](OC(C)(C)C)C(=O)O)CCN(CCOc2ccccc2)C3)cc1 | > 40000 nM | 170 nM | 200 nM |  |  |  |
| CC(=O)N1CCc2nc(C)c(C(OC(C)(C)C)C(=O)O)c(-c3ccc(C)cc3)c2C1 (stereo not drawn) | > 40000 nM | 17000 nM | 1900 nM |  |  |  |
| Cc1nc2c(c(-c3cc(F)c4c(c3C)CCCO4)c1[C@H](OC(C)(C)C)C(=O)O)CN(CC1CC1c1ccccc1)CC2 (mixture of isomers) | > 40000 nM | 24 nM | 5 nM |  |  |  |
| Cc1ccc(-c2c3c(nc(C)c2C(OC(C)(C)C)C(=O)O)CCN(CCCC2CCCC2)C3)cc1 (stereo not drawn) | > 40000 nM | 240 nM | 39 nM | 66 L/kg | 152 mL/min/kg | bioavailability [5]: 32% |
| Cc1nc2c(c(-c3cc(F)c4c(c3C)CCCO4)c1[C@H](OC(C)(C)C)C(=O)O)CN(CCCc1ccccc1)CC2 | > 40000 nM | 16 nM | 4 nM | 6 L/kg | 82 mL/min/kg | remaining at 10 min, 0.5 µM [7]: 78%; EC50 [8]: 6 nM; bioavailability [5]: 10%; EC50 [9]: 7 nM; EC50 [10]: 6 nM |
| Cc1ccc(-c2c3c(nc(C)c2[C@H](OC(C)(C)C)C(=O)O)CCN(C(=O)CCc2ccccc2)C3)cc1 | > 40000 nM | 760 nM | 340 nM | 2 L/kg | 163 mL/min/kg |  |
| Cc1ccc(-c2c3c(nc(C)c2C(OC(C)(C)C)C(=O)O)CCN(C)C3)cc1 (stereo not drawn) | > 40000 nM | 5800 nM | 2100 nM |  |  |  |
| Cc1nc2c(c(-c3cc(F)c4c(c3C)CCCO4)c1[C@H](OC(C)(C)C)C(=O)O)CN(CCCc1cccc(F)c1)CC2 | > 40000 nM | 44 nM | 4 nM |  |  |  |
| Cc1ccc(-c2c3c(nc(C)c2[C@H](OC(C)(C)C)C(=O)O)CCN(CCCc2ccccc2)C3)cc1 | > 40000 nM | 70 nM | 10 nM | 16 L/kg | 171 mL/min/kg | EC50 [8]: 34 nM; EC50 [9]: 21 nM; EC50 [11]: 17 nM; EC50 [12]: 31 nM; EC50 [10]: 20 nM |
| Cc1ccc(-c2c3c(nc(C)c2[C@H](OC(C)(C)C)C(=O)O)CCN(Cc2ccccc2)C3)cc1 | > 40000 nM | 830 nM | 300 nM | 7 L/kg | 21 mL/min/kg | bioavailability [5]: 35% |
| Cc1ccccc1CCCN1CCc2nc(C)c([C@H](OC(C)(C)C)C(=O)O)c(-c3cc(F)c4c(c3C)CCCO4)c2C1 | > 40000 nM | 19 nM | 2 nM |  |  |  |
| Cc1nc2c(c(-c3cc(F)c4c(c3C)CCCO4)c1[C@H](OC(C)(C)C)C(=O)O)CN(CCCc1ccc(F)cc1)CC2 | > 40000 nM | 15 nM | 4 nM | 1 L/kg | 92 mL/min/kg | remaining at 10 min, 0.5 µM [7]: 78%; bioavailability [5]: 10% |
| Cc1ccc(CCCN2CCc3nc(C)c([C@H](OC(C)(C)C)C(=O)O)c(-c4cc(F)c5c(c4C)CCCO5)c3C2)cc1F | > 40000 nM | 11 nM | 1 nM |  |  |  |
| Cc1ccc(-c2c3c(nc(C)c2C(OC(C)(C)C)C(=O)O)CCN(c2cccc(-c4ccccc4)c2)C3)cc1 (stereo not drawn) | > 40000 nM | 430 nM | 280 nM |  |  |  |
| Cc1ccc(-c2c3c(nc(C)c2[C@H](OC(C)(C)C)C(=O)O)CCN(c2ccc(-c4ccccc4)cc2)C3)cc1 | > 40000 nM | 220 nM | 320 nM |  |  |  |
| Cc1ccc(-c2c3c(nc(C)c2[C@H](OC(C)(C)C)C(=O)O)CCN(CCc2ccccc2)C3)cc1 | > 40000 nM | 850 nM | 240 nM |  |  |  |
| Cc1nc2c(c(-c3cc(F)c4c(c3C)CCCO4)c1[C@H](OC(C)(C)C)C(=O)O)CN(CCCc1ccncc1)CC2 (single isomer, unassigned; atropisomer) | > 40000 nM | 40 nM | 58 nM |  |  |  |
| Cc1ccc(-c2c3c(nc(C)c2[C@H](OC(C)(C)C)C(=O)O)CCN(c2ccccc2)C3)cc1 | > 40000 nM | 230 nM | 470 nM | 3 L/kg | 24 mL/min/kg |  |
| Cc1ccc(-c2c3c(nc(C)c2[C@H](OC(C)(C)C)C(=O)O)CCN(C(=O)OCc2ccccc2)C3)cc1 | > 40000 nM | 140 nM | 230 nM | 19 L/kg | 118 mL/min/kg | bioavailability [5]: 71% |
| COC(=O)N1CCc2nc(C)c(C(OC(C)(C)C)C(=O)O)c(-c3ccc(C)cc3)c2C1 (stereo not drawn) | > 40000 nM | 4200 nM | 1600 nM |  |  |  |
| Cc1ccc(CCCN2CCc3nc(C)c([C@H](OC(C)(C)C)C(=O)O)c(-c4cc(F)c5c(c4C)CCCO5)c3C2)cc1 | > 40000 nM | 12 nM | 2 nM |  |  |  |
| Cc1ccc(-c2c3c(nc(C)c2C(OC(C)(C)C)C(=O)O)CCN(Cc2ccccc2-c2ccccc2)C3)cc1 (stereo not drawn) | > 40000 nM | 80 nM | 70 nM | 9 L/kg | 24 mL/min/kg | bioavailability [5]: 25% |
| CCCCCN1CCc2nc(C)c(C(OC(C)(C)C)C(=O)O)c(-c3ccc(C)cc3)c2C1 (stereo not drawn) | > 40000 nM | 1100 nM | 210 nM |  |  |  |
| Cc1nc2c(c(-c3cc(F)c4c(c3C)CCCO4)c1[C@H](OC(C)(C)C)C(=O)O)CN(CCCc1ccccc1F)CC2 | > 40000 nM | 8 nM | 1 nM |  |  |  |
